# Source: PubChem BioAssay
# M1 ag: activates the M1 muscarinic receptor; CHO-M1 cells, Fluo-4 calcium fluorescence, agonist mode; hits give high values; B-score at 10 µM; actives 3% (n = 64,000); AID 626;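 active = fluorescence rise, raw or as B-score row- and column-corrected plate score, outside the 99.7% band of its plate's samples, either direction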
# RORa activator: activators of human nuclear receptor RORA; activation, % at 10 µM; actives 1.5% (n = 65,000); P35398; CHO-K1 Gal4-RORA LBD luciferase reporter, luminescence; percent increase over mock-subtracted basal signal; AID 560;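 active = activation above the mean of all tested compounds plus 3 SD, cut at about 49% in these data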;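 note: 0% = DMSO-treated RORA cells and 100% = added signal equal to DMSO minus mock-transfected cells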
# D1 mod: D1 dopamine receptor (human) allosteric modulation. P21728. HEK293 D1, CRE-luciferase, dopamine EC30 potentiation; actives deviate in either direction. B-score at 10 µM. actives 5.9% (n = 58,000). AID 641;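 active = luminescence count or its row- and column-corrected plate score outside the 99.7% band of the plate's sample wells, on either side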
# HePTP inh: inhibitors of human HePTP phosphatase; actives 0.64% (n = 110,000); inhibition, % at 20 µM; recombinant HePTP phosphatase activity, OD absorbance; in the data active = inhibition above about 50%; inconclusive = no clear call, values can overlap the other calls;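 note: plate controls were vehicle for no effect and reference inhibitor for full effect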
# M1 antag: blocks the rat M1 muscarinic receptor response to acetylcholine; P08482; CHO-M1 cells, Fluo-4 calcium, ACh EC80 antagonist mode; hits give low values; B-score at 10 µM; actives 3.4% (n = 64,000); AID 628;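 active = calcium fluorescence response, raw or row-and-column corrected B-score, differing from the plate sample mean either way at a set confidence level, mostly lower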
# SF1 activator: SF-1 (human) activation; Q13285; CHO-K1 Gal4-SF-1 LBD luciferase reporter; % increase over DMSO SF-1-specific signal; activation, % at 10 µM; actives 1.9% (n = 65,000); AID 522;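 active = activation above the mean activation of all tested compounds plus 3 SD, cut at about 50% in these data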
#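 Material: Transient Gal4-SF-1 LBD reporter, CHO-K1 | Input: 4,000 cells/well | Dosing: One dose, 10 µM compound, 1% DMSO | Incubation: 20 h compound treatment, 37 °C | Detection: SteadyLite luciferase luminescence | Evaluation: Percent activation relative to DMSO median and mock-transfected background | Benchmarks: DMSO-treated SF-1-transfected cells as negative, DMSO-treated mock-transfected cells lacking SF-1 as background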
# M1 agonist conf: rat M1 muscarinic agonism, confirmation. shares compounds with M1 ag. CHO-M1 cells, Fluo-4 calcium fluorescence, agonist mode; actives lie on both sides. fluorescence change (max-min) at 10 µM. actives 19% (n = 1,700). AID 1488;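 active = fluorescence change differs from the solvent-only DMSO control mean at a set confidence level in both duplicate runs; inconclusive = differs from solvent-only control mean in just one of two runs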;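 note: an EC20 dose of acetylcholine follows compound addition during the same imaging run; raw fluorescence intensity difference in instrument units with no normalization to controls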
# M4 agonist ctr: rat M4 muscarinic agonism, M1 counter-screen | shares compounds with M1 ag | CHO M4/Gqi5 cells, Fluo-4 calcium fluorescence, agonist mode; actives lie on both sides | fluorescence change (max-min) at 10 µM | actives 9% (n = 1,700) | AID 1741;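 active = fluorescence change differing from the plate's solvent-only control wells at 99.7% confidence in both duplicates, whether higher or lower; inconclusive = differs from solvent controls in only one of two duplicates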
# Target sequence (P08485 whole entry, looked up): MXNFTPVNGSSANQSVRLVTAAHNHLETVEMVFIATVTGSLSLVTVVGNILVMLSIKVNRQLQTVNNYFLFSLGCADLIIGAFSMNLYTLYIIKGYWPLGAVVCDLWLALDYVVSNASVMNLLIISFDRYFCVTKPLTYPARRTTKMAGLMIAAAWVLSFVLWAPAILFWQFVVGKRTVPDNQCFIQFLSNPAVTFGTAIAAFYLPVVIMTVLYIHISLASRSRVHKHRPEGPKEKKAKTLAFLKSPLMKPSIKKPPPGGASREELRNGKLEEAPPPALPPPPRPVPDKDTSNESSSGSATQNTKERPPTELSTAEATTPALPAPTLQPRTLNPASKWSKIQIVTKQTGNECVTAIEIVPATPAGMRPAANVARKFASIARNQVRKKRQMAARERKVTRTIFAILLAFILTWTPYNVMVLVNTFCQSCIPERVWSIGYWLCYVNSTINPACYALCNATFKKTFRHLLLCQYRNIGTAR
# * marks the source's active call; other numbers are inactive results; ? = inconclusive; nt = not tested or not shown. Most compounds without a hit are left out; they make up all but 8.2% or so of the library.
SMILES,M1 ag,RORa activator,D1 mod,HePTP inh,M1 antag,SF1 activator,M1 agonist conf,M4 agonist ctr
COc1cccc(N2CCN(c3c4c(nc5ncnn35)CCC4)CC2)c1,6.7*,-6,-0.64,9,0.16,-15,-1.9,-45
CC12c3ccccc3C(c3ccccc31)C1C(=O)N(c3ccc(I)cc3)C(=O)C12 (stereo not drawn),nt,nt,nt,2,nt,nt,nt,nt
Cc1nc2sc3c(NCc4ccco4)ncnc3c2c2c1COC(C)(C)C2,1.1,-24,nt,1,0.36,-1,nt,nt
COC(=O)c1c(N)sc(C)c1-c1ccc(C)cc1C,nt,nt,nt,-10,nt,nt,nt,nt
Cc1nc(NC2=NCN(CCN3CCOCC3)CN2)nc2c(C)cccc12,0.52,17,-1.1,6,-0.66,-12,nt,nt
CC1(C)Cc2nc3oc4c(N(CCO)Cc5ccccc5)ncnc4c3cc2CO1,8.1*,2,1.6,11,-0.47,-8,-12,-20
Cc1cc(C)c(NC(=O)C2CCCN2CCO)c(C)c1 (stereo not drawn),2*,27,0.12,-10,0.22,-2,1.8,-8.9
CN(C)S(=O)(=O)c1cccc(C(=O)NCc2ccco2)c1,0.35,-8,0.79,7,0.48,-2,nt,nt
CC(C)n1c2ccccc2c2nc3ccccc3nc21,0.1,13,2.4,-6,0.079,-10,nt,nt
O=C(Nc1ccc(Br)cc1)c1cc2ccccc2o1,nt,nt,nt,-12,nt,nt,nt,nt
COc1ccc(C2=CC(c3ccc(Cl)cc3)n3cnnc3N2)cc1OC (stereo not drawn),6.8*,6,1.6,-8,-0.38,-8,223*,190*
O=C1NN(c2ccccc2)C(=O)/C1=C/c1ccc(-c2ccccc2[N+](=O)[O-])o1,nt,nt,nt,23,nt,nt,nt,nt
CCOC(=O)c1c(C)nc2ncccn12,-0.46,8,0.3,-1,0.012,9,nt,nt
O=C1CN(C(=O)COC(=O)c2ccccc2NC(=O)c2ccco2)c2ccccc2N1,3.6*,-24,0.0013,9,-0.73,7,?,?
CC(=O)c1ccc(NC(=O)N2CCN(c3cccc(Cl)c3)CC2)cc1,5.1*,-36,-0.83,10,-2.8*,12,?,-28
COc1ccc(NC(=O)C(c2ccc(C)cc2)N(C)C(=O)c2cnccn2)cc1 (stereo not drawn),-1.1,1,-0.92,-1,0.12,-3,nt,nt
COc1cc(NC(=O)c2ccccc2)c(OC)cc1NC(=O)CN1CCN(c2ccccn2)CC1,5.9*,14,0.91,6,-0.075,5,-8.2,-36
CC(=O)c1cc(C(=O)CC(=O)Nc2ccc([N+](=O)[O-])cc2)sc1Nc1ccccc1,nt,nt,nt,-3,nt,nt,nt,nt
COc1ccc(-c2cc(CCCC(=O)NCCc3ccc(OC)cc3OC)no2)cc1,-0.35,-33,-0.023,14,-0.083,-25,nt,nt
C=CCN(CC=C)S(=O)(=O)c1ccc2nc(NC(=O)C(C)C)sc2c1,8.5*,60*,3.4,5,-2.4*,20,?,-29
Cc1ccc2nc(Nc3ccc4[nH]c(=O)[nH]c4c3)c(-n3nc(C)cc3C)nc2c1,20*,59*,0.19,nt,0.29,5,-23*,-53
Cc1cccc(-n2c(C)nc3c(cnn3-c3ccc(F)cc3)c2=O)c1,9.4*,-26,0.4,-2,-0.74,-4,-4.2,?
O=C(Nc1cccc(C(F)(F)F)c1)C1CCCN(c2ncccn2)C1 (stereo not drawn),0.3,11,-0.17,-2,-0.98,11,nt,nt
Cc1cc(-c2ccco2)c(C#N)c2nc3ccccc3n12,11*,32,1.4,3,0.35,10,?,15
CCOC(=O)c1c(-c2ccccc2)nnn1-c1nc(OCC)nc(N2CCCCC2)n1,6.6*,35,-0.76,7,-1.9,10,-29*,?
SMILES,M1 ag,RORa activator,D1 mod,HePTP inh,M1 antag,SF1 activator,M1 agonist conf,M4 agonist ctr
COc1ccc2c(c1OC)C(=O)N1c3ccccc3C(=O)N(c3ccccc3F)C21 (stereo not drawn),9.3*,-25,-2.7,5,0.095,15,-26*,-92*
C=CCn1c(-c2ccc(OC)cc2)nc2ccccc21,0.19,42,-1.7,1,-0.032,41,nt,nt
CC1=NN(c2ccc(Cl)c(Cl)c2)C(=O)/C1=C/c1ccc2c(c1)OCO2,nt,nt,nt,9,nt,nt,nt,nt
CCn1c(SCC(=O)Nc2cc(C)ccc2C)nc2c(c1=O)SC(C)C2 (stereo not drawn),1.3*,4,0.78,-5,0.45,-23,-17,?
CCCN1C(=O)c2ccccc2NC1c1ccc(OC)cc1OC (stereo not drawn),0.72,-12,0.12,2,0.021,-7,nt,nt
COCCCNC(=O)CN(c1ccc(OC)c(Cl)c1)S(C)(=O)=O,nt,nt,nt,0,nt,nt,nt,nt
CCOc1c(Br)cc(/C=C2/C(=O)NN(c3ccc(CC)cc3)C2=O)cc1OC,nt,nt,nt,5,nt,nt,nt,nt
CCOC(=O)C1CCCN(C(=O)c2sc3nc(-c4ccc(F)cc4)cn3c2C)C1 (stereo not drawn),2.3,-1,-0.36,10,-1.7,-6,nt,nt
OCCN=Cc1c2ccc[nH]c-2c2ccccc12,nt,nt,nt,4,nt,nt,nt,nt
O=C(c1ccccc1)N1CCCOC1c1ccccc1 (stereo not drawn),0.17,-18,-0.095,8,0.32,-2,nt,nt
COc1ccccc1NC(=O)CN1CCN(CC(=O)Nc2cc(NC(C)=O)ccc2OC)CC1,3.7*,2,-0.23,5,0.068,-7,?,-31
CCC1CCc2c(sc(NC(=O)C3CCCC3)c2C(N)=O)C1 (stereo not drawn),nt,nt,nt,10,nt,nt,nt,nt
Cc1ccc(C(C)C)c(OCC(=O)Nc2ccccc2N2CCN(C)CC2)c1,0.8,-7,nt,6,-0.22,5,nt,nt
CCc1ccc2oc(-c3cccc(NC(=O)c4cccnc4)c3)nc2c1,2.3,58*,-1.3,2,-0.51,32,nt,nt
CCOC(=O)N1CCC(NC(=O)c2ccc3c(c2)sc2nc(-c4ccc(OC)cc4)cn23)CC1,nt,23,nt,10,nt,39,nt,nt
O=S(=O)(Nc1cccnc1)c1ccc(C2CCCCC2)cc1,7.1*,-45,-0.2,4,-3.1*,-46,12,-15
Cc1c(C(=O)O)oc2ccc(S(=O)(=O)N3CCC(C)CC3)cc12,-0.99,-7,0.79,3,0.39,2,nt,nt
O=C(Nc1ccc(CCC(=O)N2CCCC2)cc1)c1ncn[nH]1,1.8*,-21,nt,7,-0.0062,7,6.1,-9.7
CC(=O)NS(=O)(=O)c1ccc(NC(=O)c2ccc([N+](=O)[O-])cc2[N+](=O)[O-])cc1,nt,nt,nt,70*,nt,nt,nt,nt
COC(=O)c1ccc2c(=O)sc(N3CCC(C(N)=O)CC3)nc2c1,24*,20,0.56,11,0.36,-4,132*,136*
